Source: ChEMBL document CHEMBL4513216, “Probing the Open Global Health Chemical Diversity Library for Multistage-Active Starting Points for Next-Generation Antimalarials” (ACS Infect Dis, 2020)

Experiment: Toxicity liver stage against HepG2, at 10uM
Assay type: cell-based
Set-up: test concentration 10 uM, cell line HepG2-A16-CD81EGFP
Conditions: human, HepG2-A16-CD81EGFP cells; read-out: INHIBITION
How it was run: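 Uninfected HepG2-A16-CD81EGFP cells, 3 × 10^3 per well, 1536-well, plated on prespotted compound at 10 μM final, parasite-free screening media added to match infected plates; puromycin 10 μM positive, DMSO 0.5% negative; run in parallel with 48 h PbLuc assay at 37 °C, 5% CO2; viability by CellTiter-Glo luminescence, normalized to controls.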

| Structure (SMILES) | cytotoxicity at 10 µM |
| --- | --- |
| CCN1CCC(CC(=O)NCCc2nc(N)cc(O)n2)CC1 | 0.821% |
| Cc1ncsc1CCN(C)C(=O)C(c1cccnc1)N1CCOCC1 (stereo not given) | -6.02% |
| O=C1CCOCCN1Cc1ccc(Cl)c(F)c1 | -3.31% |
| CN1C(=O)CC(C(=O)O)C12CCN(c1ccc3cccc(Cl)c3n1)CC2 (stereo not given) | 2.1% |
| COCCN(C)CCN1CC2(CCN(C3CCSC3)CC2)OC1=O (stereo not given) | -2.28% |
| Cc1cccc(C(C(=O)N2CCN(C(=O)c3ccc[nH]3)CC2)N(C)C)c1 (stereo not given) | -7.55% |
| CC1(C)CNC(=O)c2nc(-c3nnc(-c4ccccc4)[nH]3)[nH]c2C1 | -5.79% |
| COCCC1(CO)CCCN(C(=O)c2cc(=O)[nH]c(=O)[nH]2)C1 (stereo not given) | -5.16% |
| CCc1nc2c(c(N(C)Cc3nncn3CCOC)n1)CCNCC2 | -7.63% |
| O=c1c2ccccc2cnn1Cc1cncn1C1CC1 | 3.72% |
| O=C(c1cncc(NCC2COc3ccccc3C2)n1)N1CCCCC1 (stereo not given) | 1.64% |
| Nc1cnc(-c2cccc3c2CCNC3)cn1 | -12% |
| CN(C)c1ncc(CN2CCCC(Nc3ccc4c(c3)OCCO4)C2)s1 (stereo not given) | 8.12% |
| CN(C)C(=O)c1cn2cc(-c3ccccc3Cl)n(CC3CC3)c(=O)c2n1 | -1.43% |
| O=C(C1CCCC1)N1CC[C@]2(O)CCN(Cc3ncccn3)C[C@@H]2C1 | 9.04% |
| COc1ccc2c(c1)CCN(Cc1cscn1)CC2 | 0.0869% |
| CCc1ncc(C(=O)NCCn2c(C)cc(C)nc2=O)cn1 | -1.75% |
| COc1cc(Oc2ccc(C(N)=O)cn2)ccc1CN1CCCC1 | -0.398% |
| COc1ccccc1OCc1cc(C(=O)N2C[C@H](O)[C@@H](N(C)C)C2)n[nH]1 | 3.2% |
| O=C(O)[C@]12CCCN(Cc3ccncc3)[C@@H]1CCN(c1cnccn1)C2 | 20.4% |
| Cc1scc(C(=O)N2CCC3(CC(=O)NC3=O)C2)c1-c1ccccc1 (stereo not given) | -17.5% |
| Cc1nc(-c2cccc(C(=O)O)c2)cc(C2CCN(C(C)C)C2)n1 (stereo not given) | 5.32% |
| Cc1cnc(C(=O)N2CCCCC2c2[nH]ncc2S(C)(=O)=O)cn1 (stereo not given) | 2.12% |
| Cc1nnc(NCc2cccnc2OCC(F)(F)F)c(C#N)c1C | -7.77% |
| Cc1nnc2n1CCN(Cc1csc(COc3ccccc3)n1)C2 | -14.3% |
| CCc1noc(C(C)N2CCN(CCN3CCCC3=O)CC2)n1 (stereo not given) | -9.37% |
| Cc1cccc(NC2CCN(C(=O)Nc3ccc(F)cc3C)CC2)n1 | -11.7% |
| Cc1ccc(F)c(NC(=O)NCCCn2nc3ccccn3c2=O)c1 | -13.3% |

| Structure (SMILES) | cytotoxicity at 10 µM |
| --- | --- |
| Cn1nc2c(cc1=O)CN(Cc1coc(-c3ccc(F)cc3)n1)CC2 | -11.5% |
| Cc1nccn1C1CCCN(C(=O)c2cccc(OCC(N)=O)c2)C1 (stereo not given) | -13% |
| CN(C)c1cc(CNC(=O)Nc2nccs2)ccn1 | 2.3% |
| Cc1nccc(CNc2cc(N3CCCC3CO)ncn2)n1 (stereo not given) | -14% |
| CCN1CCC(NC(=O)CN2CCc3c(ncn3C3CC3)C2)CC1 | -4.8% |
| CNC(=O)c1ccc(C(=O)N2CCC(Nc3cccnn3)CC2)cn1 | -19.4% |
| CC(=O)Nc1nc(C(=O)N2CCCCC2Cn2cc(C)cn2)cs1 (stereo not given) | -17.1% |
| CC1CN(C(=O)CN(Cc2ccccc2Cl)C2CCCC2)CCO1 (stereo not given) | -5.65% |
| CC(=O)N(Cc1noc(C)n1)C1CCN(Cc2cnc(C)s2)C1 (stereo not given) | -9.65% |
| CCc1nnsc1C(=O)N1CCCN(Cc2ccc(F)cc2)CC1 | -3.69% |
| CS(=O)(=O)NCC1CCCN(C(=O)COc2ccc(F)cc2)C1 (stereo not given) | -6.38% |
| CCc1noc(C(C)N2CCN(Cc3ncc(C(C)(C)C)o3)CC2)n1 (stereo not given) | -6.62% |
| CCNc1cc2c(nn1)CCN(C(=O)c1ccc(NC3CC3)nc1)C2 | -12.3% |
| CC(c1ccc(F)c(F)c1)N1CCN(Cc2nccn2C)CC1 (stereo not given) | -2.76% |
| Cn1c(C2CC2)nc2c1CCN(CCS(=O)(=O)c1ccccc1)C2 | 3.73% |
| CCn1nc2c(cc1=O)CN(CC(=O)Nc1nc(C)c(C)s1)CC2 | -8.8% |
| CCCn1nc(C)c(-c2cncn2CCN(C)C2CCCC2)c1C | 4.16% |
| COC(=O)c1ccc(CN[C@@H]2COC[C@H]2Cc2cc(C)no2)cc1 | -23% |
| c1cnc2c(c1)cc([C@@H]1CCCO1)n2CCN1CCOCC1 | -19.7% |
| Cc1nc(C2(O)CCCNCC2)sc1CCOc1ccccc1F (stereo not given) | -36.5% |
| CN(C)S(=O)(=O)N1CC[C@]2(C[C@H](Oc3cccnc3)CO2)C1 | -0.465% |
| Cc1cccc(CN2CCC3(CCCN(C(=O)NC4CC4)C3)C2=O)n1 (stereo not given) | 12.2% |
| Cc1ccoc1C(=O)N1C[C@@H]2[C@@H](C1)OCC(=O)N2Cc1cccnc1 | 9.38% |
| CO[C@H]1CCN(Cc2cnn(C)c2)[C@@H]2CN(Cc3cccnc3)C[C@H]12 | -4.17% |
| Cc1ccc(N2CCC3(CCN(C(=O)c4ccoc4)CC3)CC2)nn1 | -0.355% |
| Cc1ccc(CNS(=O)(=O)C=c2[nH]c(=O)n3cccc3c2=O)cc1 | 6.38% |
| CN(C)C(=O)CN1C[C@H]2CC[C@@H](C1)N(Cc1cc(F)ccc1F)C2 | -24% |
